Data on 14 compounds can be found in ChEMBL document CHEMBL3112433, “Synthesis and antimicrobial activities of novel 1,2,4-triazolo [3,4-a] phthalazine derivatives” (2014).

The MIC is the lowest concentration found to suppress growth. A low value points to a more susceptible organism.

SMILES strings stand for the structures. Converted amounts (≈) assume the structure as drawn. Some results are limits rather than exact numbers.

What all share (type): functional
Assay [1] concerns Candida albicans. Description: Antimicrobial activity against Candida albicans after 24 hrs by broth microdilution method. For orientation: In broth dilution the organism is exposed to a series of concentrations in liquid medium.
Assay [2] concerns Stenotrophomonas maltophilia. Description: Antimicrobial activity against Stenotrophomonas maltophilia after 24 hrs by broth microdilution method. The essentials: (§1)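 MICs determined by two-fold broth microdilution following CLSI guidelines (M100-S22), with compound concentrations of […] in the well. Every well except the blank was inoculated with the test bacterium and incubated at 37 °C for 24 h. MIC was taken as the lowest concentration with no visible growth.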

The test system of assay [3] is Acinetobacter baumannii. Description: Antimicrobial activity against Acinetobacter baumannii after 24 hrs by broth microdilution method. An outline of the steps: as §1
Assay [4] relates to Escherichia coli. The experiment in a line: Antimicrobial activity against Escherichia coli after 24 hrs by broth microdilution method. An outline of the steps: as §1
Assay [5] deals with Bacillus subtilis. The experiment in a line: Antimicrobial activity against Bacillus subtilis after 24 hrs by broth microdilution method. An outline of the steps:
as §1

The subject of assay [6] is Staphylococcus aureus. Description: Antimicrobial activity against Staphylococcus aureus after 24 hrs by broth microdilution method. An outline of the steps: as §1

`Fc1ccc(Nc2nn3c(-c4ccccc4)nnc3c3ccccc23)cc1`: the MIC in assay [1] was over 128 µg/mL; in assay [2], over 128 µg/mL; in assay [3], over 128 µg/mL; in assay [4], over 128 µg/mL; in assay [5] it was over 128 µg/mL; in assay [6] it was 16 µg/mL (≈ 45 µM).
Take `Cc1ccc(Nc2nn3c(-c4ccccc4)nnc3c3ccccc23)cc1`: the MIC in assay [1] is over 128 µg/mL; in assay [2], over 128 µg/mL; in assay [3] it was over 128 µg/mL; in assay [4] it was over 128 µg/mL; in assay [5], over 128 µg/mL; in assay [6], 32 µg/mL (≈ 91.1 µM).
Regarding `c1ccc(-c2nnc3c4ccccc4c(N4CCNCC4)nn23)cc1`, the MIC in assay [1] stood at 32 µg/mL (≈ 96.9 µM); in assay [2], 32 µg/mL (≈ 96.9 µM); in assay [3], 64 µg/mL (≈ 194 µM); in assay [4], 128 µg/mL (≈ 387 µM); in assay [5], 64 µg/mL (≈ 194 µM); in assay [6] it was 32 µg/mL (≈ 96.9 µM).
For `Fc1ccc(Nc2nn3cnnc3c3ccccc23)cc1`, the MIC was over 128 µg/mL in assay [1]; over 128 µg/mL in assay [2]; over 128 µg/mL in assay [3]; over 128 µg/mL in assay [4]; over 128 µg/mL in assay [5]; 64 µg/mL (≈ 229 µM) in assay [6].
`Clc1ccc(Nc2nn3cnnc3c3ccccc23)cc1`: the MIC in assay [1] was over 128 µg/mL; in assay [2] it was over 128 µg/mL; in assay [3] it was over 128 µg/mL; in assay [4], over 128 µg/mL; in assay [5], over 128 µg/mL; in assay [6], 32 µg/mL (≈ 108 µM).
In the case of `COc1ccc(Nc2nn3cnnc3c3ccccc23)cc1`, the MIC in assay [1] is over 128 µg/mL; in assay [2], over 128 µg/mL; in assay [3], over 128 µg/mL; in assay [4] it was over 128 µg/mL; in assay [5] it was over 128 µg/mL; in assay [6], 128 µg/mL (≈ 439 µM).
As for `Cc1ccc(Nc2nn3cnnc3c3ccccc23)cc1`, the MIC in assay [1] was over 128 µg/mL; in assay [2], over 128 µg/mL; in assay [3] it was over 128 µg/mL; in assay [4], over 128 µg/mL; in assay [5], over 128 µg/mL; in assay [6], 32 µg/mL (≈ 116 µM).
In the case of `c1ccc2c(c1)c(N1CCNCC1)nn1cnnc21`, the MIC in assay [1], in assay [2], in assay [3], in assay [4], in assay [5] and in assay [6] was over 128 µg/mL each time.
`COc1ccc(Nc2nn3c(C)nnc3c3ccccc23)cc1`: the MIC in assay [1] was over 128 µg/mL; in assay [2], over 128 µg/mL; in assay [3], over 128 µg/mL; in assay [4], over 128 µg/mL; in assay [5] it was over 128 µg/mL; in assay [6], 16 µg/mL (≈ 52.4 µM).
On to `Cc1ccc(Nc2nn3c(C)nnc3c3ccccc23)cc1`, for which the MIC in assay [1] is over 128 µg/mL; in assay [2], over 128 µg/mL; in assay [3] it was over 128 µg/mL; in assay [4], over 128 µg/mL; in assay [5] it was over 128 µg/mL; in assay [6], 64 µg/mL (≈ 221 µM).
Regarding `Cc1nnc2c3ccccc3c(Nc3ccccc3Cl)nn12`, the MIC is over 128 µg/mL in assay [1]; over 128 µg/mL in assay [2]; over 128 µg/mL in assay [3]; over 128 µg/mL in assay [4]; over 128 µg/mL in assay [5]; 32 µg/mL (≈ 103 µM) in assay [6].
On to `Cc1nnc2c3ccccc3c(N3CC(C)CC(C)C3)nn12` (stereo not drawn), for which the MIC in assay [1] is over 128 µg/mL; in assay [2], over 128 µg/mL; in assay [3], over 128 µg/mL; in assay [4], over 128 µg/mL; in assay [5], 64 µg/mL (≈ 217 µM); in assay [6], 32 µg/mL (≈ 108 µM).
In assay [1], `OC(Cn1cncn1)(Cn1cncn1)c1ccc(F)cc1F` [FLUCONAZOLE] displayed an MIC of 1 µg/mL (≈ 3.27 µM).
Consider `C[C@H]1COc2c(N3CCN(C)CC3)c(F)cc3c(=O)c(C(=O)O)cn1c23.C[C@H]1COc2c(N3CCN(C)CC3)c(F)cc3c(=O)c(C(=O)O)cn1c23.O` [LEVOFLOXACIN], for which the MIC came to 0.5 µg/mL in assay [2]; 0.25 µg/mL in assay [3]; 0.25 µg/mL in assay [4]; 1 µg/mL in assay [5]; 0.5 µg/mL in assay [6].
